Reference: ChEMBL document CHEMBL3608292, “Synthesis and biological evaluation of novel myrtucommulones and structural analogues that target mPGES-1 and 5-lipoxygenase” (Eur J Med Chem, 2015)

What was measured:
[1] = biological target: T1, Polyunsaturated fatty acid 5-lipoxygenase (Homo sapiens, UniProt P09917); assay: Inhibition of 5-LO in ionophore A23187-stimulated human PMNL using arachidonic acid as substrate assessed as formation of LTB4, 5(S),12(S)-DiHETE, 5-H(p)ETE preincubated for 15 mins followed by substrate and ionophore addition measured after 10 mins by HPLC analysis
T1 sequence (P09917 whole entry): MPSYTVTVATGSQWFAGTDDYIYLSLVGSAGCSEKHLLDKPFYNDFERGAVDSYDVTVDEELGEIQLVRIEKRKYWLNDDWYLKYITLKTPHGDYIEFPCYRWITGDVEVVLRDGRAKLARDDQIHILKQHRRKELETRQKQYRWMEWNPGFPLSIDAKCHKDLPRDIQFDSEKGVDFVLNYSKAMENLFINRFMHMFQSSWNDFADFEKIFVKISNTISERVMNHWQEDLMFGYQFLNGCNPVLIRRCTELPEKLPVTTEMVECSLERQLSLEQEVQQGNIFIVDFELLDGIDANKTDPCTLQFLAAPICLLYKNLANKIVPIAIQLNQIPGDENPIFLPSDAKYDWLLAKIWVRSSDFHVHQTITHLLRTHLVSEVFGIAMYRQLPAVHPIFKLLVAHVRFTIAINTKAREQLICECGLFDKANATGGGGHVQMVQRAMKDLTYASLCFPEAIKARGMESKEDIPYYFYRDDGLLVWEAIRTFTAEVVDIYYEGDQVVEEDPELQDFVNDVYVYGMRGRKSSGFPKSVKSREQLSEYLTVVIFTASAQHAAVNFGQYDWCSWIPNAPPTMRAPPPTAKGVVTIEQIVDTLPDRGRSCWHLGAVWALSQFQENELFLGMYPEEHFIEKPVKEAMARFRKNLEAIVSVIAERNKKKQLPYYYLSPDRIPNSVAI

[2] = biological target: T1, Polyunsaturated fatty acid 5-lipoxygenase; assay: Inhibition of recombinant human 5-LO expressed in Escherichia coli BL21 using arachidonic acid as substrate assessed as formation of all-trans isomer of LTB4, 5-H(P)ETE preincubated for 5 to 10 mins followed by substrate addition measured after 10 mins by HPLC analysis
Jurkat = assay: Cytotoxicity against human Jurkat cells assessed as induction of cell death after 48 hrs by MTT assay; type: functional, cell-based
Method in brief: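 Jurkat T cells grown in RPMI 1640 with 10% heat-inactivated FCS, 10 mM HEPES, penicillin/streptomycin at 37 °C, 5% CO₂. Seeded at 2 × 10⁴ per well. Compounds or 0.3% DMSO vehicle added for 48 h. MTT then added until blue staining, cells lysed overnight in 10% SDS/20 mM HCl, absorbance read at 570 nm. Three to four independent experiments.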

Prostaglandin E synthase = biological target: T2, Prostaglandin E synthase (Homo sapiens, UniProt O14684); assay: Inhibition of mPGES-1 in microsomal membranes isolated from interleukin-1beta-stimulated human A549 cells using PGH2 as substrate assessed as PGE2 formation preincubated for 15 mins followed by substrate addition measured after 1 min by RP-HPLC analysis; type: cell membranes
T2 sequence (O14684 whole entry): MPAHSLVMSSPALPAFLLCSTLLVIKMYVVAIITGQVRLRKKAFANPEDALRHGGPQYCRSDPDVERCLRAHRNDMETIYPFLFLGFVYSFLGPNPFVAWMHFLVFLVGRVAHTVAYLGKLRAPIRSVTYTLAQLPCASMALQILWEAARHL
Method in brief: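 A549 cells kept 16 h in DMEM with 2% FCS, then 1 ng/ml IL-1β for 72 h. Cells homogenized and sonicated, microsomes obtained by centrifugation at 10,000 × g then 174,000 × g. Microsomes in 0.1 M potassium phosphate pH 7.4 with 2.5 mM glutathione, preincubated 15 min with compound or 0.3% DMSO. 20 µM PGH₂ (final) for 1 min at 4 °C. Stopped with FeCl₂/citric acid containing 11β-PGE₂, solid-phase extraction, RP-HPLC with UV at 195 nm.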

[3] = biological target: T3, Polyunsaturated fatty acid 5-lipoxygenase (Homo sapiens) (UniProt P09917); assay: Inhibition of recombinant human 5-LO expressed in Escherichia coli BL21 using arachidonic acid as substrate assessed as remaining activity at 10 uM preincubated for 5 to 10 mins followed by substrate addition measured after 10 mins by HPLC analysis relative to control
T3 sequence (whole entry): T1 sequence (P09917 whole entry)
Method in brief: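 5-LO expressed in E. coli BL21 from pT3-5-LO plasmid at 37 °C, then partially purified. Enzyme with compound held 5–10 min at 4 °C, prewarmed 30 s at 37 °C. Reaction started with 2 mM CaCl₂ plus 20 µM AA, stopped after 10 min at 37 °C with ice-cold methanol. All-trans LTB₄ isomers and 5-H(P)ETE quantified by HPLC. BWA4C used as control.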

[4] = biological target: T3, Polyunsaturated fatty acid 5-lipoxygenase (Homo sapiens); assay: Inhibition of 5-LO in ionophore A23187-stimulated human PMNL using arachidonic acid as substrate assessed as remaining activity at 10 uM preincubated for 15 mins followed by substrate and ionophore addition measured after 10 mins by HPLC analysis relative to control
Method in brief: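 Human PMNL isolated by dextran sedimentation, density-gradient centrifugation and hypotonic erythrocyte lysis. 5 × 10⁶ cells/ml in PBS pH 7.4 with 1 mg/ml glucose and 1 mM CaCl₂. Compounds preincubated 15 min at 37 °C, then ionophore A23187 plus 20 µM AA for 10 min at 37 °C. Stopped with methanol/HCl, PGB₁ internal standard. 5-LO metabolites analysed by HPLC. BWA4C used as control.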

Row | Structure (SMILES) | IC50 [1] [µM] | IC50 [2] [µM] | EC50 (Jurkat) [µM] | IC50 (Prostaglandin E synthase) [µM] | Activity [3] [%] | Activity [4] [%]
1 | CCCCCC(=O)c1c(O)c([C@@H](CC(C)C)C2=C(O)C(C)(C)C(=O)C(C)(C)C2=O)c(O)c([C@H](C2=C(O)C(C)(C)C(=O)C(C)(C)C2=O)C(C)C)c1O [MYRTUCOMMULONE H] | 1.3 | 6.6 | 21.9 | 0.3 |  | 
2 | CC(C)CC(=O)c1c(O)c(C(C2=C(O)c3ccccc3C2=O)c2ccccc2)c(O)c(C(C2=C(O)c3ccccc3C2=O)c2ccccc2)c1O (configuration not stated) | 2.1 | 1.2 | > 30 | 0.65 |  | 
3 | CC(C)C(=O)c1c(O)cc(O)c2c1OC1=C(C(=O)C(C)(C)C(=O)C1(C)C)[C@@H]2C(C)C | 1.6 | 6.2 | 8.1 | 7.9 |  | 
4 | CCCCCC(=O)c1c(O)c(C(C2=C(O)CC(C)(C)CC2=O)C(C)C)c(O)c(C(C2=C(O)CC(C)(C)CC2=O)C(C)C)c1O (configuration not stated) | 2.7 | > 10 | 3.7 | 0.57 | 68.7 | 
5 | CC(C)C(=O)c1c2c(c(O)c3c1OC1=C(C(=O)C(C)(C)C(=O)C1(C)C)C3C(C)C)C(C(C)C)C1=C(O2)C(C)(C)C(=O)C(C)(C)C1=O (configuration not stated) | > 10 | > 10 | 17.1 | > 10 | 95 | 69.5
6 | CC(C)CC(=O)c1c(O)c(C(C2=C(O)c3ccccc3C2=O)C(C)C)c(O)c(C(C2=C(O)c3ccccc3C2=O)C(C)C)c1O (configuration not stated) | 1.3 | 3.1 | > 30 |  |  | 
7 | CCCCCC(=O)c1c(O)c(C(CC(C)C)C2=C(O)CC(C)(C)CC2=O)c(O)c(C(CC(C)C)C2=C(O)CC(C)(C)CC2=O)c1O (configuration not stated) | 7.3 | 2.9 | 13.1 | 0.81 |  | 
8 | O=C1C(C(c2ccccc2)c2c(O)c(C(=O)c3ccccc3)c(O)c(C(C3=C(O)c4ccccc4C3=O)c3ccccc3)c2O)=C(O)c2ccccc21 (configuration not stated) | 1.8 | 3 | > 30 | 0.48 |  | 
9 | CCCCCC(=O)c1c(O)c(C(C2=C(O)c3ccccc3C2=O)C(C)C)c(O)c(C(C2=C(O)c3ccccc3C2=O)C(C)C)c1O (configuration not stated) | 1.5 | 1.7 | > 30 |  |  | 
10 | CC(C)CC(=O)c1c(O)cc(O)c(C(CC(C)C)C2=C(O)C(C)(C)C(=O)C(C)(C)C2=O)c1O (configuration not stated) | 1.8 | 4.6 | > 30 | 0.64 |  | 
11 | CC(C)C(=O)c1c(O)c(C(C2=C(O)c3ccccc3C2=O)c2ccccc2)c(O)c(C(C2=C(O)c3ccccc3C2=O)c2ccccc2)c1O (configuration not stated) | 1.4 | 0.73 | > 30 | 0.81 |  | 
12 | CCCCCC(=O)c1c(O)c(C(CC(C)C)C2=C(O)C(C)(C)C(=O)C(C)(C)C2=O)c(O)c(C(CC(C)C)C2=C(O)C(C)(C)C(=O)C(C)(C)C2=O)c1O (configuration not stated) | 0.46 | 3.5 | 23.5 | 0.24 |  | 
13 | CC(C)C(=O)c1c(O)cc(O)c(C(C2=C(O)C(C)(C)C(=O)C(C)(C)C2=O)C(C)C)c1O (configuration not stated) | 8.1 | > 10 | > 30 | 0.82 | 82.5 | 
14 | CC(C)C(=O)c1c(O)c(C(C2=C(O)c3ccccc3C2=O)C(C)C)c(O)c(C(C2=C(O)c3ccccc3C2=O)C(C)C)c1O (configuration not stated) |  | 20 | > 30 |  |  | 
15 | CC(C)C(C1=C(O)c2ccccc2C1=O)c1c(O)c(C(=O)c2ccccc2)c(O)c(C(C2=C(O)c3ccccc3C2=O)C(C)C)c1O (configuration not stated) |  |  | > 30 |  |  | 
16 | CC(C)CC(C1=C(O)C(C)(C)C(=O)C(C)(C)C1=O)c1c(O)c(C(=O)C(C)C)c(O)c(C(CC(C)C)C2=C(O)C(C)(C)C(=O)C(C)(C)C2=O)c1O (configuration not stated) | 0.97 | 4.8 | 12.2 | 0.29 |  | 
17 | CCCCCC(=O)c1c(O)cc(O)c2c1OC1=C(C(=O)C(C)(C)C(=O)C1(C)C)C2C(C)C (configuration not stated) | 1.6 | 2.5 | 7.4 | 6.4 |  | 
18 | CC(C)C(C1=C(O)C(C)(C)C(=O)C(C)(C)C1=O)c1c(O)c(C(=O)c2ccccc2)c(O)c(C(C2=C(O)C(C)(C)C(=O)C(C)(C)C2=O)C(C)C)c1O (configuration not stated) | > 10 | > 10 | > 30 | 5 | 82.9 | 69.7
19 | CCCCCC(=O)c1c(O)cc(O)c(C(C2=C(O)C(C)(C)C(=O)C(C)(C)C2=O)C(C)C)c1O (configuration not stated) | 1.6 | > 10 | > 30 | 0.39 | 72.8 | 
20 | CCCCCC(=O)c1c(O)c(C(C2=C(O)c3ccccc3C2=O)c2ccccc2)c(O)c(C(C2=C(O)c3ccccc3C2=O)c2ccccc2)c1O (configuration not stated) | 0.69 | 0.46 | > 30 | 0.43 |  | 
21 | CC(C)CC(=O)c1c(O)c(C(CC(C)C)C2=C(O)C(C)(C)C(=O)C(C)(C)C2=O)c(O)c(C(CC(C)C)C2=C(O)C(C)(C)C(=O)C(C)(C)C2=O)c1O (configuration not stated) | 0.66 | 2.7 | 19.2 | 0.22 |  | 
22 | CCCCCC(=O)c1c(O)c([C@H](C2=C(O)C(C)(C)C(=O)C(C)(C)C2=O)C(C)C)c(O)c([C@H](C2=C(O)C(C)(C)C(=O)C(C)(C)C2=O)C(C)C)c1O [MYRTUCOMMULONE F] | 3.1 | 7.5 | 2.3 | 0.6 |  | 
23 | CC(C)C(=O)c1c(O)c(C(C2=C(O)CC(C)(C)CC2=O)C(C)C)c(O)c(C(C2=C(O)CC(C)(C)CC2=O)C(C)C)c1O (configuration not stated) | 13 | 25 | 2 | 2.1 |  | 
24 | CC(C)C(C1=C(O)CC(C)(C)CC1=O)c1c(O)c(C(C2=C(O)CC(C)(C)CC2=O)C(C)C)c(O)c(C(C2=C(O)CC(C)(C)CC2=O)C(C)C)c1O (configuration not stated) | > 10 | 2.8 | 6.2 | 0.68 |  | 83.5
25 | CCCCCC(=O)c1c(O)c(C(C2=C(O)C(C)(C)C(=O)C(C)(C)C2=O)C(C)C)c(O)c2c1OC1=C(C(=O)C(C)(C)C(=O)C1(C)C)C2C(C)C (configuration not stated) | 1.3 | > 10 | 2.5 | 0.61 | 66.7 | 
26 | CC(C)C(C1=C(O)CC(C)(C)CC1=O)c1c(O)c(C(=O)c2ccccc2)c(O)c(C(C2=C(O)CC(C)(C)CC2=O)C(C)C)c1O (configuration not stated) | > 10 | 8.6 | 4.4 | 3.5 |  | 66.1
27 | CC(=O)c1c(O)c(C(C2=C(O)CC(C)(C)CC2=O)C(C)C)c(O)c(C(C2=C(O)CC(C)(C)CC2=O)C(C)C)c1O (configuration not stated) | 8.1 | > 10 | 7.5 | 1.1 | 69.3 | 
28 | CC(C)C(=O)c1c(O)c([C@@H](C2=C(O)C(C)(C)C(=O)C(C)(C)C2=O)C(C)C)c(O)c2c1OC1=C(C(=O)C(C)(C)C(=O)C1(C)C)[C@@H]2C(C)C | 0.98 | > 10 | 3.4 | 0.49 | 82.3 | 
